The fraction unbound is free concentration divided by total concentration. By Kp is commonly meant the ratio of the level in a tissue or fluid to that in plasma or blood.

From ChEMBL document CHEMBL3525946, “Species comparison of in vivo P-glycoprotein-mediated brain efflux using mdr1a-deficient rats and mice” (Drug Metab Dispos, 2012) come the findings set out here.

Series [1] is described as follows: Percentage unbound in Crl:NMRI(Han) mouse plasma at 1 uM after 5 hrs by equilibrium dialysis method. Format: ADME, cell-free. Put shortly: (§1)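 Equilibrium dialysis (12-14 kDa membrane) of plasma or brain homogenate from naïve male Sprague-Dawley rats or Crl:NMRI(Han) mice. Donor side spiked to 1 µM final; receiver phosphate buffer pH 7.4; 37°C for 5 h. Buffer phase quantified by LC-MS. Brain fu corrected for homogenate dilution to intact tissue. Mean of two independent determinations.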
On the technique in general: In equilibrium dialysis only unbound substance equilibrates across the membrane.

Series [2] in a line: Percentage unbound in Sprague-Dawley rat plasma at 1 uM after 5 hrs by equilibrium dialysis method. The format is ADME, cell-free. Put shortly: as §1
Series [3] is described as follows: Total plasma concentration in wild type Sprague-Dawley rat expressing Abcb1a at 6 mg/kg/day administered through continuous minipump treatment for 3 days by UPLC-MS analysis. Format: ADME, organism-based. To be noted: other: continuous minipump. Put shortly:
(§2)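 Subcutaneous osmotic minipump infusion for 3 days to steady state, implanted under isoflurane (rats 10 µl/h, mice 1 µl/h). Mdr1a-deficient (SD-Abcb1a knockout rats; Crl:CF1-Abcb1a mutant mice) and wild-type animals, n=3-5 per group. After decapitation, EDTA plasma and whole brain (homogenized 1:4 in 70% acetonitrile) were precipitated with internal standard. Parent and metabolites quantified by UPLC-MS. Mean ± SEM.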

Series [4] can be described thus: Total drug level in wild type Sprague-Dawley rat brain expressing Abcb1a at 6 mg/kg/day administered through continuous minipump treatment for 3 days by UPLC-MS analysis. The format is ADME, organism-based. To be noted: other: continuous minipump, read-out: Drug uptake. The method, boiled down: as §2
Series [5] can be described thus: Total brain to plasma partition coefficient of the compound in wild type Sprague-Dawley rat expressing Abcb1a at 6 mg/kg/day administered through continuous minipump treatment for 3 days. To be noted: brain and plasma, other: continuous minipump. Format: ADME, organism-based. The method, boiled down:
(§3)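 Kp is total brain concentration divided by total plasma concentration at steady state. Measured after a 3-day subcutaneous osmotic minipump infusion in mdr1a-deficient or wild-type rats or mice, n=3-5. Concentrations determined by UPLC-MS in plasma and in whole-brain homogenate (70% acetonitrile). Mean ± SEM.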

Series [6] is described as follows: Total plasma concentration in mdr1a-deficient Sprague-Dawley rat at 6 mg/kg/day administered through continuous minipump treatment for 3 days by UPLC-MS analysis. Format: ADME, organism-based. As to conditions: other: continuous minipump. Put shortly:
as §2

Series [7] can be described thus: Total drug level in mdr1a-deficient rat brain at 6 mg/kg/day administered through continuous minipump treatment for 3 days by UPLC-MS analysis. Format: ADME, organism-based. As to conditions: other: continuous minipump, read-out: Drug uptake. The method, boiled down: as §2
Series [8] can be described thus: Total brain to plasma partition coefficient of the compound in mdr1a-deficient rat at 6 mg/kg/day administered through continuous minipump treatment for 3 days. Format: ADME, organism-based. To be noted: brain and plasma, other: continuous minipump. The method, boiled down:
as §3

The nature of series [9]: Total plasma concentration in wild type Crl:CF1 mouse expressing Abcb1a mutant at 3 mg/kg/day administered through continuous minipump treatment for 3 days by UPLC-MS analysis. The format is ADME, organism-based. As to conditions: other: continuous minipump. Put shortly: as §2
Series [10] is described as follows: Total drug level in wild type Crl:CF1 mouse brain expressing Abcb1a mutant at 3 mg/kg/day administered through continuous minipump treatment for 3 days by UPLC-MS analysis. As to conditions: other: continuous minipump, read-out: Drug uptake. Format: ADME, organism-based. Put shortly:
as §2

The nature of series [11]: Total brain to plasma partition coefficient of the compound in wild type Crl:CF1 mouse expressing Abcb1a mutant at 3 mg/kg/day administered through continuous minipump treatment for 3 days. The format is ADME, organism-based. As to conditions: other: continuous minipump. The method, boiled down: as §3
Series [12] can be described thus: Total plasma concentration in mouse at 3 mg/kg/day administered through continuous minipump treatment for 3 days by UPLC-MS analysis. Format: ADME, organism-based. To be noted: other: continuous minipump. Put shortly:
as §2

The nature of series [13]: Total drug level in mdr1a-deficient mouse brain at 3 mg/kg/day administered through continuous minipump treatment for 3 days by UPLC-MS analysis. To be noted: other: continuous minipump, read-out: Drug uptake. The format is ADME, organism-based. Put shortly: as §2
Series [14] in a line: Total brain to plasma partition coefficient of the compound in mdr1a-deficient mouse at 3 mg/kg/day administered through continuous minipump treatment for 3 days. Format: ADME, organism-based. To be noted: other: continuous minipump. The method, boiled down: as §3
A short description of series [15]: Percentage unbound in Sprague-Dawley rat brain at 1 uM after 5 hrs by equilibrium dialysis method. Format: ADME, tissue-based. The method, boiled down:
as §1

The nature of series [16]: Unbound brain to plasma partition coefficient of the compound in wild type Sprague-Dawley rat expressing Abcb1a at 6 mg/kg/day administered through continuous minipump treatment for 3 days. Format: ADME, organism-based. To be noted: other: continuous minipump, read-out: K(p,uu,brain). The method, boiled down:
(§4)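 Kp,uu is (Cbrain,total × fu,brain)/(Cplasma,total × fu,plasma). Total concentrations were measured at steady state after a 3-day subcutaneous minipump infusion in knockout or wild-type animals. Species-matched free fractions came from 5 h, 37°C equilibrium dialysis at 1 µM in naïve plasma and brain homogenate.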

Series [17] is described as follows: Unbound brain to plasma partition coefficient of the compound in mdr1a-deficient rat at 6 mg/kg/day administered through continuous minipump treatment for 3 days. Format: ADME, organism-based. To be noted: other: continuous minipump, read-out: K(p,uu,brain). The method, boiled down:
as §4

A short description of series [18]: Percentage unbound in Crl:NMRI(Han) mouse brain at 1 uM after 5 hrs by equilibrium dialysis method. Format: ADME, tissue-based. The method, boiled down:
as §1

The nature of series [19]: Unbound brain to plasma partition coefficient of the compound in wild type Crl:CF1 mouse expressing Abcb1a mutant at 3 mg/kg/day administered through continuous minipump treatment for 3 days. Format: ADME, organism-based. As to conditions: other: continuous minipump, read-out: K(p,uu,brain). The method, boiled down:
as §4

Series [20] can be described thus: Unbound brain to plasma partition coefficient of the compound in mdr1a-deficient mouse at 3 mg/kg/day administered through continuous minipump treatment for 3 days. Format: ADME, organism-based. As to conditions: other: continuous minipump, read-out: K(p,uu,brain). The method, boiled down: as §4
Series [21] can be described thus: Total plasma concentration in wild type Sprague-Dawley rat expressing Abcb1a treated with venlafaxine at 9 mg/kg/day administered through continuous minipump treatment for 3 days by UPLC-MS analysis. The format is ADME, organism-based. As to conditions: other: continuous minipump. Put shortly: as §2
Series [22] is described as follows: Total drug level in wild type Sprague-Dawley rat brain expressing Abcb1a treated with venlafaxine at 9 mg/kg/day administered through continuous minipump treatment for 3 days by UPLC-MS analysis. To be noted: other: continuous minipump, read-out: Drug uptake. The format is ADME, organism-based. The method, boiled down: as §2
The nature of series [23]: Total brain to plasma partition coefficient of the compound in wild type Sprague-Dawley rat expressing Abcb1a treated with venlafaxine at 9 mg/kg/day administered through continuous minipump treatment for 3 days. As to conditions: brain and plasma, other: continuous minipump. Format: ADME, organism-based. Put shortly:
as §3

Series [24] in a line: Total plasma concentration in mdr1a-deficient rat treated with venlafaxine at 9 mg/kg/day administered through continuous minipump treatment for 3 days by UPLC-MS analysis. The format is ADME, organism-based. As to conditions: other: continuous minipump. The method, boiled down: as §2
Series [25] can be described thus: Total drug level in mdr1a-deficient rat brain treated with venlafaxine at 9 mg/kg/day administered through continuous minipump treatment for 3 days by UPLC-MS analysis. To be noted: other: continuous minipump, read-out: Drug uptake. The format is ADME, organism-based. Put shortly: as §2
Series [26] in a line: Total brain to plasma partition coefficient of the compound in mdr1a-deficient rat treated with venlafaxine at 9 mg/kg/day administered through continuous minipump treatment for 3 days. To be noted: brain and plasma, other: continuous minipump. Format: ADME, organism-based. Put shortly:
as §3

A short description of series [27]: Total plasma concentration in mdr1a-deficient mouse treated with venlafaxine at 12 mg/kg/day administered through continuous minipump treatment for 3 days by UPLC-MS analysis. The format is ADME, organism-based. To be noted: other: continuous minipump. The method, boiled down:
as §2

Series [28] can be described thus: Total drug level in mdr1a-deficient mouse brain treated with venlafaxine at 12 mg/kg/day administered through continuous minipump treatment for 3 days by UPLC-MS analysis. Format: ADME, organism-based. To be noted: other: continuous minipump, read-out: Drug uptake. The method, boiled down:
as §2

A short description of series [29]: Total brain to plasma partition coefficient of the compound in mdr1a-deficient mouse treated with venlafaxine at 12 mg/kg/day administered through continuous minipump treatment for 3 days. The format is ADME, organism-based. As to conditions: other: continuous minipump. The method, boiled down:
as §3

The nature of series [30]: Total plasma concentration in wild type Crl:CF1 mouse expressing Abcb1a mutant treated with venlafaxine at 12 mg/kg/day administered through continuous minipump treatment for 3 days by UPLC-MS analysis. Format: ADME, organism-based. To be noted: other: continuous minipump. The method, boiled down:
as §2

Series [31] in a line: Total drug level in wild type Crl:CF1 mouse brain expressing Abcb1a mutant treated with venlafaxine at 12 mg/kg/day administered through continuous minipump treatment for 3 days by UPLC-MS analysis. As to conditions: other: continuous minipump, read-out: Drug uptake. The format is ADME, organism-based. Put shortly:
as §2

Series [32] can be described thus: Total brain to plasma partition coefficient of the compound in wild type Crl:CF1 mouse expressing Abcb1a mutant treated with venlafaxine at 12 mg/kg/day administered through continuous minipump treatment for 3 days. Format: ADME, organism-based. As to conditions: other: continuous minipump. Put shortly:
as §3

Series [33] is described as follows: Unbound brain to plasma partition coefficient of the compound in wild type Sprague-Dawley rat expressing Abcb1a treated with venlafaxine at 9 mg/kg/day administered through continuous minipump treatment for 3 days. The format is ADME, organism-based. As to conditions: other: continuous minipump, read-out: K(p,uu,brain). The method, boiled down: as §4
Series [34] is described as follows: Unbound brain to plasma partition coefficient of the compound in mdr1a-deficient Sprague-Dawley rat treated with venlafaxine at 9 mg/kg/day administered through continuous minipump treatment for 3 days. Format: ADME, organism-based. To be noted: other: continuous minipump, read-out: K(p,uu,brain). The method, boiled down: as §4
Series [35] can be described thus: Unbound brain to plasma partition coefficient of the compound in wild type Crl:CF1 mouse expressing Abcb1a mutant treated with venlafaxine at 12 mg/kg/day administered through continuous minipump treatment for 3 days. Format: ADME, organism-based. As to conditions: other: continuous minipump, read-out: K(p,uu,brain). The method, boiled down:
as §4

Series [36] can be described thus: Unbound brain to plasma partition coefficient of the compound in mdr1a-deficient mouse treated with venlafaxine at 12 mg/kg/day administered through continuous minipump treatment for 3 days. The format is ADME, organism-based. To be noted: other: continuous minipump, read-out: K(p,uu,brain). The method, boiled down:
as §4

Regarding `Cc1nc2n(c(=O)c1CCN1CCC(c3noc4cc(F)ccc34)CC1)CC(O)CC2` (configuration not stated), the fraction unbound at 5 h, 1 µM in series [1] was determined as 0.54; in series [2], 0.2.
As to `O=C1CCc2ccc(OCCCCN3CCN(c4cccc(Cl)c4Cl)CC3)cc2N1` [ARIPIPRAZOLE], the fraction unbound at 5 h, 1 µM was 0.002 in [1], 0.001 in series [2], 0.001 in [15] and 0.001 in series [18]. For the same compound, the concentration at 72 h in series [3] turned out to be 0.018 µg/mL; in [4], 3 ng/g; in series [6] it was 0.022 µg/mL; in [7], 14 ng/g; in [9] it was 0.051 µg/mL; in [10], 25 ng/g. The concentration at 72 h in series [12] was found to be 0.032 µg/mL; in series [13] it was 41 ng/g. Further, the Kp at 72 h in series [5] worked out at 0.19; in [8], 0.64; in [11], 0.49; in series [14], 1.3. Besides, the Kp uu at 72 h in [16] is 0.19; in series [17], 0.64; in series [19], 0.25; in series [20] it was 0.64.
In the case of `CN(C)CC(c1ccc(O)cc1)C1(O)CCCCC1` (configuration not stated) [DESVENLAFAXINE], the fraction unbound at 5 h, 1 µM was over 0.99 in series [1], 0.89 in [2], 0.35 in series [15] and 0.45 in [18]. The concentration at 72 h in series [21] amounted to 0.0045 µg/mL; in [22], 4.4 ng/g; in series [24], 0.011 µg/mL; in series [25], 33 ng/g; in [27] it was 0.0075 µg/mL; in series [28], 40 ng/g. For the same compound, the concentration at 72 h came out at 0.0057 µg/mL in [30] and 10 ng/g in series [31]. The Kp at 72 h worked out at 1 in series [23], 3.3 in [26], 5.7 in series [29] and 1.8 in [32]. The Kp uu at 72 h in [33] was 0.38; in series [34] it was 1.2; in series [35], 0.8; in series [36] it was 2.4.
